Assay outcomes as filed in PubChem BioAssay.
S1P3 agonist – S1P3 (human) receptor agonism. 0.1% of 60,000 active. activation, % at 4.5 µM. Q99500. AID 373. S1P3 NFAT-BLA reporter cells, FRET ratio; relative to 1 µM S1P, basal subtracted;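 active = activation above the screen-wide mean plus 3 SD, cut at about 4.5% in these data, passing the limit was not always enough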
Target sequence (Q99500 whole entry, looked up): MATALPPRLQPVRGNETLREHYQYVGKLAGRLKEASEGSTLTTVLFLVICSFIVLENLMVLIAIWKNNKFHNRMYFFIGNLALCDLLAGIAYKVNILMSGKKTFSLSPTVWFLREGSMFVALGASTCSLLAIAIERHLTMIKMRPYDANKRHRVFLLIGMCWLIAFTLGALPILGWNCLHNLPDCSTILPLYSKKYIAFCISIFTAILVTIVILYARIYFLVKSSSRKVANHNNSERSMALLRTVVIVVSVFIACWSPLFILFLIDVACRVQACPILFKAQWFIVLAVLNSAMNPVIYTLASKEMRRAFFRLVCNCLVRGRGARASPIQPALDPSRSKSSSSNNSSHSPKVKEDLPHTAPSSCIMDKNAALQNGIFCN
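material = human S1P3 NFAT-BLA reporter CHO cells | schedule = 4 h compound at 37 °C, 2 h substrate at RT | measured by = fluorescent BLA substrate, ex 405 nm, em 460/535 nm ratio | controls = 1 µM S1P reference | replication = primary once, confirmation triplicate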
M1 antagonist – M1 muscarinic receptor (rat) antagonism. CHO-M1 cells, Fluo-4 calcium, ACh EC80 antagonist mode; active compounds read low. B-score at 10 µM. AID 628. 3.4% of 64,000 active;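 active = calcium fluorescence response, raw or row-and-column corrected B-score, differing from the plate sample mean either way at a set confidence level, mostly lower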
S1P1 ag-PAM – S1P1 (human) agonism or agonism potentiation; P21453; S1P1 CRE-bla cells, forskolin, beta-lactamase FRET, potentiator mode; S1P1 agonist co-added at EC20, 2 nM; 100% = saturating reference agonist, 0% = basal; activation, % at 9.5 µM; 0.57% of 56,000 active; AID 449;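 active = activation above a cutoff set at the mean activation of all tested compounds plus 3 SD, cut at about 54% in these data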;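 also: forskolin at 4 µM as EC80 and the EC20 agonist is SEW2871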
M1 agonist – activates the M1 muscarinic receptor; CHO-M1 cells, Fluo-4 calcium fluorescence, agonist mode; active compounds read high; B-score at 10 µM; 3% of 64,000 active;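 active = fluorescence rise, raw or as B-score row- and column-corrected plate score, outside the 99.7% band of its plate's samples, either direction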
D1 mod – D1 dopamine receptor (human) allosteric modulation | HEK293 D1, CRE-luciferase, dopamine EC30 potentiation; actives deviate in either direction | B-score at 10 µM | 5.9% of 58,000 active;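 active = luminescence count or its row- and column-corrected plate score outside the 99.7% band of the plate's sample wells, on either side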
Each line names hits and unclear results; the compound was inactive in the other large screens. A selection: hits, their analogues and other compounds. The true share with any hit is near 11%.

Cc1nnc(SCC(=O)Nc2ccc(N3CCOCC3)cc2)o1	none (no result: M1 antagonist, M1 agonist)
Cc1ccc(Cn2ccc(NC(=O)c3c(-c4ccccc4Cl)noc3C)n2)cc1	none (no result: S1P3 agonist, S1P1 ag-PAM)
CC(C)Cn1c(-c2ccc(Cl)cc2)cnc1SCC(=O)N1CCOCC1	none
Cc1ccnc(N2CCC(C(=O)Nc3cccc(C(F)(F)F)c3)CC2)n1	none (no result: D1 mod)
CCSc1nnc2c(n1)OC(c1ccc(C(=O)O)cc1)N(C(C)=O)c1ccccc1-2 (centres undefined)	none
Cc1c(NC(=O)C2CCCNC2=O)c(=O)n(-c2ccccc2)n1C (centres undefined)	M1 antagonist 0.69
CCOC(=O)c1sc(NC(=O)c2cccs2)cc1C	none
CCOC(=O)c1sc(NC(=O)c2ccc(Br)o2)cc1C	D1 mod -3.9 (no result: S1P3 agonist, S1P1 ag-PAM)
c1ccc2c(-n3cccn3)cccc2c1	none
Cc1cc(/C=N/n2cnnc2)c(C)n1-c1ccc(OCc2ccccc2F)cc1	S1P1 ag-PAM 142
Cc1ccc(Cn2c(Sc3ncccn3)nc3c2c(=O)[nH]c(=O)n3C)cc1	none (no result: S1P3 agonist, S1P1 ag-PAM)
CCOC(=O)c1c(C)[nH]c(C(=O)C(C)OC(=O)c2cccc(OCc3c(C)noc3C)c2)c1C (centres undefined)	S1P1 ag-PAM 100.9
CCCCc1nc(NCC2CCCO2)c(C#N)c2c1COC(C)(C)C2 (centres undefined)	none (no result: D1 mod)
Cc1cc(-n2c(=O)c(C#N)cc3c(=O)n4ccccc4nc32)no1	S1P3 agonist 10.6 (no result: M1 antagonist, M1 agonist)
O=C(/C=C/Nc1cccc(O)c1)c1ccccc1	D1 mod -8.7
O=C(CN(c1ccc(F)cc1)S(=O)(=O)c1ccc2c(c1)OCCO2)N1CCOCC1	none
CCN(CC)C(=O)CSC1=C(C#N)C(c2cccs2)C=C(C)N1 (centres undefined)	none
Cc1ccc(CNc2nc3ccccc3s2)s1	D1 mod -2.4
N#CCSc1nnc(-c2ccccc2)c(-c2ccccc2)n1	S1P3 agonist 6.3
OC(CN1CCN(c2ccccn2)CC1)Cn1c2ccccc2c2ccccc21 (centres undefined)	D1 mod -2.7
Cc1nonc1NC(=O)CSc1nc2cc(Cl)ccc2c2c1CCCC2	D1 mod -2.49 (no result: S1P3 agonist, S1P1 ag-PAM)
Cc1c(NC(=O)Cn2nc(C(=O)O)c3ccccc3c2=O)c(=O)n(-c2ccccc2)n1C	M1 antagonist 1
O=C(Cn1ccccc1=O)c1cccs1	none
COc1ccc(C)cc1S(=O)(=O)Nc1ccccc1C	none
Cc1ccc(C(=O)/C=C/Nc2cccc(O)c2)cc1	D1 mod -2.8
Cc1ccc(-c2nnc3c4ccccc4c(C)nn23)cc1S(=O)(=O)N1CCN(C)CC1	D1 mod 9.86
COc1cccc(C(=O)Nc2nc(-c3ccc(S(=O)(=O)N4CCOCC4)cc3)cs2)c1	D1 mod -3.29 (no result: S1P1 ag-PAM)
Cc1ccc(C2C3=C(CC(C)(C)CC3=O)N(CCN3CCOCC3)C3=C2C(=O)CC(C)(C)C3)cc1	none (no result: M1 antagonist, M1 agonist)
O=C(NCc1ccccn1)c1ccc(N2CCCC2=O)cc1	none
O=S(=O)(NCCCN1CCN(c2ccccc2F)CC1)c1cccc2cccnc12	D1 mod -2.9
CN(C)CCNc1nc(-c2ccco2)c2c(c1C#N)CC(C)(C)OC2	none (no result: D1 mod)
COc1ccc(C2CC(=O)C(C=NCCN3CCOCC3)=C(O)C2)cc1 (centres undefined)	none
O=C(CSc1nnnn1-c1cccc2c1CCCC2)N1CCOCC1	M1 antagonist 2.7 (no result: S1P3 agonist, S1P1 ag-PAM, D1 mod)
Cc1cc(C(=O)CSc2nnc(-c3ccccc3)n2-c2ccccc2)c(C)n1-c1ncn[nH]1	S1P1 ag-PAM 89.8
CCc1ccc(NC(=O)c2cc(-c3ccco3)on2)cc1	S1P1 ag-PAM 55.7
CCCCNC(=O)c1ccc2c(c1)N(CC)C(=O)c1ccccc1S2(=O)=O	none
Cc1cc(C(=O)CSc2nnc(-c3cccnc3)n2-c2ccccc2F)c(C)n1C	S1P1 ag-PAM 101.3
Cc1ccc(C(=O)Nc2nc(COc3ccccc3)cs2)s1	S1P1 ag-PAM 98
Cc1ccccc1CS(=O)(=O)CCC(=O)NCCN1CCN(c2cccc(Cl)c2)CC1	D1 mod -3.6
CCOC(=O)N1CCC(NC(=O)CCC(=O)N2CCOc3ccc(C)cc32)CC1	M1 antagonist 3.3
N#Cc1c(N)sc(=S)c2c1CCN(Cc1ccccc1)C2	none
Cc1cc(C(=O)CSc2nc3ccccc3[nH]2)c(C)n1C	D1 mod -2.87
COc1ccc(C(=O)N2CCCCC2)cc1S(=O)(=O)Nc1ccccc1	none (no result: D1 mod)
Cn1c(=O)n(Cc2ccccc2)c2ccccc21	none
Cc1ccc(-c2nnc(N3CCCCC3)c3ccccc23)cc1S(=O)(=O)N1CCN(C)CC1	none
CNC(=O)c1cc2c(=O)n3cc(C)ccc3nc2n(C(C)C)c1=N	M1 agonist 16.8
COC(=O)CN(c1ccc(F)cc1)S(=O)(=O)c1ccc2c(c1)OCCO2	none
Cc1nc2ccc(NC(=O)c3ccc(S(=O)(=O)N4CCOCC4)cc3)cc2s1	none (no result: S1P3 agonist, S1P1 ag-PAM)
COc1ccc(CNCCNC(=O)c2ccco2)c(OC)c1OC	none
COc1ccc(CCNC(=O)C2CCC(CNc3c(N4CCCC4)c(=O)c3=O)CC2)cc1OC (centres undefined)	none
CCOC(=O)C1=C(N)n2c(s/c(=C/c3ccco3)c2=O)=C(C(=O)OC)C1c1ccco1 (centres undefined)	none
O=C(O)c1cccc(COc2ccccc2Cl)c1	D1 mod -5.26 (no result: S1P3 agonist, S1P1 ag-PAM)
CN(C)CCCNC(=O)C1CCNCC1	D1 mod -3.03
C1CCN(c2nc(N3CCCC3)nc(N3CCNCC3)n2)C1	none
O=C(Nc1cccc(O)c1)c1ccc(Br)c(S(=O)(=O)N2CCCCC2)c1	none
C=CCn1c(SCc2c(C)noc2C)nnc1C1COc2ccccc2O1 (centres undefined)	none
CC(C)c1ccccc1OCCNS(C)(=O)=O	none
Cc1nc2sc(-c3ccccc3)cc2c(=O)n1-n1cccc1	S1P1 ag-PAM 59.9
Cc1ccc(C(=O)Nc2nc3ccccc3s2)s1	D1 mod -5.8
COc1cc(C2C3=C(CC(C)(C)CC3=O)Nc3c2c(=O)[nH]c(=O)n3Cc2ccccc2)ccc1O (centres undefined)	none (no result: S1P3 agonist, S1P1 ag-PAM)
Cc1ccc(NC(=O)CN(C)S(=O)(=O)c2cccc3nsnc23)cc1	D1 mod -5.36
CCn1c(SCC(=O)Nc2ccccc2C(=O)OC)nnc1-c1ccoc1C	none
COC(=O)COn1c(SCC(=O)OC)nc2ccccc2c1=O	none (no result: D1 mod)
COC(=O)c1ccc(C(=O)OC)c(NC(=O)c2oc(C)nc2C)c1	none
Cc1cc(C2C(C#N)=C(N)SC(N)=C2C#N)c(C)s1	M1 agonist 3.3 (no result: S1P1 ag-PAM)
Cc1cc(NC(=O)NC(=O)c2ccc(F)cc2F)n[nH]1	D1 mod -3.32
O=C(Cc1cccs1)Nc1nnc(CCc2ccccc2)s1	none (no result: S1P1 ag-PAM)
COc1cc(C)nc(Oc2ccc(OCCOc3ccc(C)cc3)nn2)n1	none
CCCn1c(SCc2cc(=O)[nH]c3ccccc23)nc2c1c(=O)n(C)c(=O)n2C	D1 mod 5.97
CC(=O)c1cccc(NC(=O)COc2ccc(S(=O)(=O)N3CCCCC3)cc2)c1	none
OC1CN=C2C=CC=CN2C1 (centres undefined)	none
